Data set [1] has as its target T1, Diacylglycerol O-acyltransferase 1 (Mus musculus, UniProt Q9Z2A7).
T1 sequence (Q9Z2A7 whole entry): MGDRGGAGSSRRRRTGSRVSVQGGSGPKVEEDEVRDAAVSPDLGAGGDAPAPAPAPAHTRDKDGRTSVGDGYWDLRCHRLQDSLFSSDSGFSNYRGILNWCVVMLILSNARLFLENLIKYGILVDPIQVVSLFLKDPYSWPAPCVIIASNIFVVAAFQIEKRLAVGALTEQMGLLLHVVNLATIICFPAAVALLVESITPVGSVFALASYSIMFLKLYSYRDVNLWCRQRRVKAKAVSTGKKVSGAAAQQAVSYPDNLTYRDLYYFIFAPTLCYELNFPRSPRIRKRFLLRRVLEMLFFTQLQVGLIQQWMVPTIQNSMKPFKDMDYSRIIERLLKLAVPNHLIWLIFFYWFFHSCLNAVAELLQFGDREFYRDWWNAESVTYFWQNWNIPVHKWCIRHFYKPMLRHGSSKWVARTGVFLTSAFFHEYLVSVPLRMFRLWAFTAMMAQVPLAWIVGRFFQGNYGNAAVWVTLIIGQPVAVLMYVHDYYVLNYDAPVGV
Kind of data set: Inhibition of mouse DGAT1.

In data set [2] the target is T2, Diacylglycerol O-acyltransferase 1 (Homo sapiens, UniProt O75907).
T2 sequence (O75907 whole entry): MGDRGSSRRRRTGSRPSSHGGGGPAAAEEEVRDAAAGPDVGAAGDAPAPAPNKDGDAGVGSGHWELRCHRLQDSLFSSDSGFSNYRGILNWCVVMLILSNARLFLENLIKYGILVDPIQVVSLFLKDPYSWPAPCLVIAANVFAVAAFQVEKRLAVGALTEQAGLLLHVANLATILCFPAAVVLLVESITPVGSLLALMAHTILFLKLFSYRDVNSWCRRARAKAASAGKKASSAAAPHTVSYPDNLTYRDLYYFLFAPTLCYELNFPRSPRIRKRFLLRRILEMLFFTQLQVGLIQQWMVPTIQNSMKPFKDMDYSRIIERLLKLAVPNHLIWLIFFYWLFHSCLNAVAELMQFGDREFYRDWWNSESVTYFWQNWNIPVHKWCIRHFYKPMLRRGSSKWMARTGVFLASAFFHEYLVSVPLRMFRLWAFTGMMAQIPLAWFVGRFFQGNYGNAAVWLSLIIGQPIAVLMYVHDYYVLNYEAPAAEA
As to the kind of experiment: Inhibition of human DGAT1.

The nature of data set [3]: Lipophilicity, log D of the compound by HPLC analysis. The format is physicochemical.
A short description of data set [4]: Biodistribution in mouse ileum at 3 mg/kg, po at 5 hrs. The following applies: read-out: Drug uptake. The class given is ADME, organism-based. Also on record: dose 3 mg/kg, route oral. Put shortly: (§1)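 Mice, single oral dose of 3 mg/kg. Drug concentration (μM) determined in blood and in duodenum, jejunum and ileum segments at 2, 5 and 25 h.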
Data set [5] in a line: Biodistribution in mouse blood at 3 mg/kg, po at 2 hrs. The class given is ADME, organism-based. The arrangement: dose 3 mg/kg, route oral. The conditions noted are these: whole blood, read-out: Drug uptake. Put shortly:
as §1

Data set [6] can be described thus: Biodistribution in mouse duodenum at 3 mg/kg, po at 2 hrs. The class given is ADME, organism-based. Also on record: dose 3 mg/kg, route oral. The conditions noted are these: read-out: Drug uptake. In short, it runs like this: as §1
Data set [7] is described as follows: Ratio of drug uptake in jejunum to blood of mouse at 3 mg/kg, po at 2 to 25 hrs. The format is ADME, organism-based. Also on record: dose 3 mg/kg, route oral. In short, it runs like this: (§2)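 Mice dosed orally at 3 mg/kg within a repeat lipid tolerance test. Drug levels (μM) measured in blood and in intestinal segments (duodenum, jejunum, ileum) at 2, 5 and 25 h after dosing. Tissue-to-blood ratio taken from the segment and blood concentrations at each time point.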

A short description of data set [8]: Biodistribution in mouse jejunum at 3 mg/kg, po at 25 hrs. Also on record: dose 3 mg/kg, route oral. The class given is ADME, organism-based. The following applies: read-out: Drug uptake. Put shortly: as §1
The subject of the next data set is Mus musculus. As to the kind of experiment: Reduction in triglyceride excursion in mouse at 3 mg/kg, po by lipid tolerance test. The arrangement: scale not given: the % may be the effect or the level left. The format is functional.
The nature of data set [9]: Ratio of drug uptake in duodenum to blood of mouse at 3 mg/kg, po at 2 to 25 hrs. The class given is ADME, organism-based. The arrangement: dose 3 mg/kg, route oral. Put shortly: as §2
Data set [10] in a line: Biodistribution in mouse blood at 3 mg/kg, po at 25 hrs. The format is ADME, organism-based. Also on record: dose 3 mg/kg, route oral. The following applies: whole blood, read-out: Drug uptake. In short, it runs like this:
as §1

The nature of data set [11]: Biodistribution in mouse blood at 3 mg/kg, po at 5 hrs. Also on record: dose 3 mg/kg, route oral. The following applies: whole blood, read-out: Drug uptake. The format is ADME, organism-based. Put shortly: as §1
The nature of data set [12]: Ratio of drug uptake in ileum to blood of mouse at 3 mg/kg, po at 2 to 25 hrs. The class given is ADME, organism-based. The arrangement: dose 3 mg/kg, route oral. Put shortly: as §2
The nature of data set [13]: Biodistribution in mouse ileum at 3 mg/kg, po at 2 hrs. The conditions noted are these: read-out: Drug uptake. Also on record: dose 3 mg/kg, route oral. The format is ADME, organism-based. In short, it runs like this: as §1
A short description of data set [14]: Biodistribution in mouse jejunum at 3 mg/kg, po at 5 hrs. The format is ADME, organism-based. The arrangement: dose 3 mg/kg, route oral. The following applies: read-out: Drug uptake. Put shortly: as §1
Data set [15] in a line: Biodistribution in mouse jejunum at 3 mg/kg, po at 2 hrs. The class given is ADME, organism-based. Also on record: dose 3 mg/kg, route oral. The following applies: read-out: Drug uptake. In short, it runs like this:
as §1

Data set [16] in a line: Biodistribution in mouse duodenum at 3 mg/kg, po at 5 hrs. The arrangement: dose 3 mg/kg, route oral. The conditions noted are these: read-out: Drug uptake. The class given is ADME, organism-based. In short, it runs like this:
as §1

Data set [17] can be described thus: Biodistribution in mouse ileum at 3 mg/kg, po at 25 hrs. The format is ADME, organism-based. Also on record: dose 3 mg/kg, route oral. The following applies: read-out: Drug uptake. In short, it runs like this:
as §1

A short description of data set [18]: Biodistribution in mouse duodenum at 3 mg/kg, po at 25 hrs. The following applies: read-out: Drug uptake. Also on record: dose 3 mg/kg, route oral. The class given is ADME, organism-based. In short, it runs like this:
as §1

The next data set concerns Canis familiaris. Kind of data set: Reduction in triglyceride excursion in dog at 3 mg/kg, po administered 1 hr prior lipid-challenge measured up to 24 hrs by lipid tolerance test. The following applies: Canis lupus familiaris. The format is functional, organism-based. The arrangement: dose 3 mg/kg. Put shortly:
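Dog lipid tolerance test. Oral dose of 3 mg/kg in 0.5% methyl cellulose; lipid challenge 1 h after dosing; triglyceride excursion compared with a vehicle group over time; plasma drug levels sampled from 0 to 24 h.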

Calls of active or inactive are those of the source. The calls are words filed in the database; no cut-off is given here.

Consider `O=C(O)[C@H]1CC[C@H](Oc2ccc(-c3ccc(-c4nc5ccccc5[nH]4)cn3)cn2)CC1`, for which the figures for the IC50 in data set [1] and in data set [2] were 12 nM and 5.3 nM, respectively.

On to `O=C(O)C[C@H]1CC[C@H](c2ccc(-c3ccc(-c4nc5cc(Cl)ccc5[nH]4)cn3)cc2)CC1`, for which the IC50 amounted to 1 nM in data set [1] and 1.1 nM in [2]. Moreover, the logD in [3] was 1.8.

Take `O=C(O)[C@H]1CC[C@@H](Oc2ccc(-c3ccc(-c4nc5ccc(OC(F)(F)F)cc5[nH]4)cn3)cn2)CC1`: the values for the IC50 in data set [1] and in data set [2] were 4.6 nM and 3.9 nM, respectively.

As to `N#Cc1ccc2nc(-c3ccc(-c4ccc(O[C@H]5CC[C@H](C(=O)O)CC5)nc4)nc3)[nH]c2c1`, the concentration for half-maximal inhibition (IC50) in [1] is 96 nM; in data set [2], 6 nM.

Turning to `O=C(O)[C@H]1CC[C@H](Oc2ccc(-c3ccc(-c4nc5cc(F)c(F)cc5[nH]4)cn3)cn2)CC1`, the values for the IC50 in data set [1] and in [2] were 4.3 nM and 1.3 nM, respectively.

As to `O=C(O)[C@H]1CC[C@@H](Oc2ccc(-c3ccc(-c4nc5ccccc5[nH]4)cn3)cn2)CC1`, the concentration at 5 h in data set [4] is 1720 nM; in [11], 51 nM; in data set [14], 6010 nM; in data set [16], 8760 nM. For the same compound, the concentration at 2 h in [5] was 114 nM; in data set [6], 8320 nM; in [13], 3890 nM; in data set [15] it was 5510 nM. Moreover, the Kp in data set [7], in [9] and in [12] was more than 30 throughout. Also, the IC50 in data set [1] was 8.1 nM; in [2], 4 nM. Further, the concentration at 25 h in data set [8] was found to be 3060 nM; in data set [10] it was 10 nM; in data set [17] it was 620 nM; in data set [18] it was 1760 nM. The Activity with Mus musculus is 95%.

In the case of `COc1ccc2[nH]c(-c3ccc(-c4ccc(O[C@H]5CC[C@H](C(=O)O)CC5)nc4)nc3)nc2n1`, the midpoint of inhibition in data set [2], the IC50, lay at 14 nM.

Take `O=C(O)[C@H]1CC[C@@H](Oc2ccc(-c3ccc(-c4nc5cc(F)ccc5[nH]4)cn3)cn2)CC1`: the Activity with Mus musculus is reported as 72%. Also, the result in the data set with Canis familiaris was Active.

`O=C(O)[C@H]1CC[C@@H](Oc2ccc(-c3ccc(-c4nc5cc(F)c(F)cc5[nH]4)cn3)cn2)CC1`: the IC50 was found to be 3.4 nM in data set [1] and 1.4 nM in [2]. The same compound returned a logD in data set [3] of 1.28.

(Values after ChEMBL document CHEMBL2407079, “Potent DGAT1 Inhibitors in the Benzimidazole Class with a Pyridyl-oxy-cyclohexanecarboxylic Acid Moiety” (ACS Med Chem Lett, 2013).)
